Reference: ChEMBL document CHEMBL1926564, “Design, synthesis and biological activity of original pyrazolo-pyrido-diazepine, -pyrazine and -oxazine dione derivatives as novel dual Nox4/Nox1 inhibitors” (Bioorg Med Chem, 2011)

Tests used:
NADPH oxidase 1 = target: T1, NADPH oxidase 1 (Homo sapiens, UniProt Q9Y5S8); assay: Antagonist activity at human NOX1 expressed in CHO cell membrane coexpressing tetracylin repressor assessed as inhibition of ROS production after 20 mins by cell-free amplex red assay; format: functional
T1 sequence (Q9Y5S8 whole entry): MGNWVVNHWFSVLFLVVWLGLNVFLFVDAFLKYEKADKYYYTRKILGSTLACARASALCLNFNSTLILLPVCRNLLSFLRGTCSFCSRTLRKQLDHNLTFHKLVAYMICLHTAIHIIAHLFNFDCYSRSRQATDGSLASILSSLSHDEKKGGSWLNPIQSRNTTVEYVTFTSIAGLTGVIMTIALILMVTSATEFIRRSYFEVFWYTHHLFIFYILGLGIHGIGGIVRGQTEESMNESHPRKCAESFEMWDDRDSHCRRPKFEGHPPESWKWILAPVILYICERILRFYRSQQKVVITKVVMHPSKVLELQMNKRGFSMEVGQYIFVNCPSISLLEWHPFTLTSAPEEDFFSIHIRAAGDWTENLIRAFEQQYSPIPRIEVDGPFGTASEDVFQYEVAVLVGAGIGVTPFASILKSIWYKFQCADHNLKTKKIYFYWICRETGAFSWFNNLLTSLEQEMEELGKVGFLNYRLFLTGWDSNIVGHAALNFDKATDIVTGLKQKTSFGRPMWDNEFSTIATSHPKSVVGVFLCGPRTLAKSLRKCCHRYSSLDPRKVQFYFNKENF
Procedure, shortened: (§1)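 Membranes from tetracycline-induced (24 h) Nox-expressing cells or human PMN (Nox2), sucrose-gradient purified; or xanthine oxidase. Incubated in PBS with Amplex Red, HRP and cofactors; NADPH (Nox) or xanthine starts ROS. Compound 1 nM–100 µM, 20 min at 37 °C, plate-reader. Background without membranes or agonist. Ki by Cheng-Prusoff; mean of ≥3 experiments in triplicate.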

NADPH oxidase 2 = target: T2, NADPH oxidase 2 (Homo sapiens, UniProt P04839); assay: Antagonist activity at human NOX2 in human polymorphonuclear cell membrane assessed as inhibition of ROS production after 20 mins by cell-free amplex red assay; format: functional; procedure, shortened: as §1
T2 sequence (P04839 whole entry): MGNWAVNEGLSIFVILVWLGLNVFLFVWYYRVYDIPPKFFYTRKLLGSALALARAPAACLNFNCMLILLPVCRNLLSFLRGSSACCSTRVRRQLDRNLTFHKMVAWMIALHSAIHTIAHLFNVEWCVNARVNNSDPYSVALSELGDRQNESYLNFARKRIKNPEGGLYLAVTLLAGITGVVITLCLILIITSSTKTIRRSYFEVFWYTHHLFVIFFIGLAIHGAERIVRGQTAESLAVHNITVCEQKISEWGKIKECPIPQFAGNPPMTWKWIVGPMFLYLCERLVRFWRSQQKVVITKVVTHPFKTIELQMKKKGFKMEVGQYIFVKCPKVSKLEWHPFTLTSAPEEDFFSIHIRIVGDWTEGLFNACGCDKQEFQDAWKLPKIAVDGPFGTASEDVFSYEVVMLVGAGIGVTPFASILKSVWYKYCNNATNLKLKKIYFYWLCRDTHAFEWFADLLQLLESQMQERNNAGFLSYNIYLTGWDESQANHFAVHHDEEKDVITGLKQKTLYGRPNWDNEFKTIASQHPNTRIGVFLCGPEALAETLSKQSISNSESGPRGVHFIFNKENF

NADPH oxidase 4 = target: T3, NADPH oxidase 4 (Homo sapiens, UniProt Q9NPH5); assay: Antagonist activity at human NOX4 expressed in CHO cell membrane coexpressing tetracylin repressor assessed as inhibition of ROS production after 20 mins by cell-free amplex red assay; format: functional; conditions: in the assay text read “HEK293 cell membrane” for “CHO cell membrane”; procedure, shortened: as §1
T3 sequence (Q9NPH5 whole entry): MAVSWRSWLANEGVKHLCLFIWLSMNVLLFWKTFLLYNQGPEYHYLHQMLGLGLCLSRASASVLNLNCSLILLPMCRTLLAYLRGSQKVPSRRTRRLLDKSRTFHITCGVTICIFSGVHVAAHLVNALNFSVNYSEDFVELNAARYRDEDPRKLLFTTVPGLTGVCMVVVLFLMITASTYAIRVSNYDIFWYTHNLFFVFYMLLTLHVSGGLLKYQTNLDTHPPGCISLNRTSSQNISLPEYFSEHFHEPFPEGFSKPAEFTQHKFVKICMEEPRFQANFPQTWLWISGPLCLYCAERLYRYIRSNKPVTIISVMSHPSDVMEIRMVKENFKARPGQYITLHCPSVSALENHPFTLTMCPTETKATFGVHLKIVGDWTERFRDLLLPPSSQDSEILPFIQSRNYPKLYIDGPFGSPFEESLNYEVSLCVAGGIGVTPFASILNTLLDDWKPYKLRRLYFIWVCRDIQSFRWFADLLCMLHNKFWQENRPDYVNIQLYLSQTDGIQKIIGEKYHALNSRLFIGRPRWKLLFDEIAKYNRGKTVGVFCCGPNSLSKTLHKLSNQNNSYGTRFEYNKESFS

NADPH oxidase 5 = target: T4, NADPH oxidase 5 (Homo sapiens, UniProt Q96PH1); assay: Antagonist activity at human NOX5 assessed as inhibition of ROS production after 20 mins by cell-free amplex red assay; format: functional; procedure, shortened: as §1
T4 sequence (Q96PH1 whole entry): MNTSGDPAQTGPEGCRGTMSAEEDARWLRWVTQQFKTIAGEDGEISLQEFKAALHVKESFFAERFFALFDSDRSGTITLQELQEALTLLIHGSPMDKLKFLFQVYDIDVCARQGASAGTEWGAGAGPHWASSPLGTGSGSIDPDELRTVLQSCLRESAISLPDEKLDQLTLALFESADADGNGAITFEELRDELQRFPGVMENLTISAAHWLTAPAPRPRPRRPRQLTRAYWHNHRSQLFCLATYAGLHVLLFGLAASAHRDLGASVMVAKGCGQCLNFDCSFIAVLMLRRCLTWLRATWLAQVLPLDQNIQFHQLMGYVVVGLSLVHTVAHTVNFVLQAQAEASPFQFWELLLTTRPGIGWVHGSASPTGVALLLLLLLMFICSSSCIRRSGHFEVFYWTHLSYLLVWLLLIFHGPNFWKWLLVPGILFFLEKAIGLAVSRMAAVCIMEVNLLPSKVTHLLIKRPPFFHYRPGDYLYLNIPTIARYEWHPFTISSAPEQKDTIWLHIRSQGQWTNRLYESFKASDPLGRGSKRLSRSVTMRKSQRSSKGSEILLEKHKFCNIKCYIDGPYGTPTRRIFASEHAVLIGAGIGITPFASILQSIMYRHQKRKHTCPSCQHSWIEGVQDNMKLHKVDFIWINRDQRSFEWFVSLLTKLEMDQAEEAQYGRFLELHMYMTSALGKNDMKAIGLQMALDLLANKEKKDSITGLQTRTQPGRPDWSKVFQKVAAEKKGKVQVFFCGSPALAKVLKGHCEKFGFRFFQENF

[1] = Clearance in human liver microsomes assessed per mg of protein at 0.5 uM; format: ADME, Microsome; conditions: read-out: CLH
Procedure, shortened: (§2)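 Pooled rat (male Sprague Dawley) or human (mixed-sex) liver microsomes at 0.5 mg/mL final, 0.1 M phosphate pH 7.4, compound 0.5 µM final, 0.25% DMSO, 37 °C; 1 mM NADPH starts reaction. Sampled 0–45 min, methanol quench with internal standard, LC/MS-MS; intrinsic clearance from compound loss.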

[2] = Clearance in Sprague-Dawley rat liver microsomes assessed per mg of protein at 0.5 uM; format: ADME, Microsome; conditions: read-out: CLH; procedure, shortened: as §2
[3] = Apparent permeability across human Caco2 cells at 10 uM after 2 hrs; format: ADME, cell-based; conditions: Caco-2
Procedure, shortened: (§3)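 Caco-2 monolayers grown 20 days, TEER >800 ohm·cm². Compound 10 µM final in HBSS pH 6.5 (1% DMSO), dosed apical (A→B) or basolateral (B→A), 2 h at 37 °C; both compartments sampled, LC–MS/MS cassette analysis with 5-point calibration.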

[4] = Efflux ratio of apparent permeability across human Caco2 cells at 10 uM after 2 hrs; format: ADME, cell-based; conditions: Caco-2; procedure, shortened: as §3
[5] = Lipophilicity, log D of the compound at pH 7.4; format: physicochemical; conditions: buffer
[6] = Fraction unbound in rat plasma containing 50% plasma protein; format: ADME, cell-free
Procedure, shortened: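 Rat plasma protein binding in 50% plasma; fraction unbound reported.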

Homo sapiens = species: Homo sapiens; assay: Selectivity ratio of Ki for human NOX2 to Ki for human NOX4
Procedure, shortened: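 Ratio of Ki values from the Amplex Red membrane ROS assay (PMN membranes for Nox2, Nox4-overexpressing membranes), NADPH-triggered, 1 nM–100 µM, 20 min at 37 °C; Ki via Cheng-Prusoff.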

Ki (NADPH oxidase 1) [nM]	Ki (NADPH oxidase 2) [nM]	Ki (NADPH oxidase 4) [nM]	Ki (NADPH oxidase 5) [nM]	microsomal CLint at 0.5 µM [1] [µL/min/mg]	microsomal CLint at 0.5 µM [2] [µL/min/mg]	Papp at 2 h, 10 µM [3] [×10⁻⁶ cm/s]	efflux ratio at 2 h, 10 µM [4]	logD [5]	fraction unbound [6]	Ratio Ki (Homo sapiens)	SMILES
148	1280	103	590	–	–	–	–	–	–	–	CC(C)(C)OC(=O)N1CCCn2c(c3c(=O)n(-c4ccccc4Cl)[nH]c3cc2=O)C1
217	510	93	610	15.7	32.1	1.4	16.8	0.33	0.069	–	COc1ccccc1-n1[nH]c2cc(=O)n3c(c2c1=O)CN(Cc1ccccn1)CCC3.Cl
200	1020	111	955	–	–	–	–	–	–	–	O=c1c2c3n(c(=O)cc2[nH]n1-c1ccccc1Cl)CCCN(Cc1ccoc1)C3
113	1200	112	730	35	60.1	22.3	1.91	1.99	0.901	–	COc1cccc(CN2CCCn3c(c4c(=O)n(-c5ccccc5Cl)[nH]c4cc3=O)C2)c1.Cl
218	645	144	670	–	–	–	–	–	–	–	COc1ccccc1-n1[nH]c2cc(=O)n3c(c2c1=O)CN(Cc1ccccc1)CCC3
119	365	87	360	–	–	–	–	–	–	4.2	O=c1c2c3n(c(=O)cc2[nH]n1-c1ccccc1Cl)CCCNC3
87	1160	76	615	87.1	164	–	–	2.76	–	–	O=c1c2c3n(c(=O)cc2[nH]n1-c1ccccc1Cl)CCCN(Cc1ccccc1Cl)C3
212	820	131	690	–	–	–	–	–	–	–	COc1cccc(CN2CCCn3c(c4c(=O)n(-c5ccccc5OC)[nH]c4cc3=O)C2)c1
95	1260	103	585	77.3	152	–	–	2.76	–	–	O=c1c2c3n(c(=O)cc2[nH]n1-c1ccccc1Cl)CCCN(Cc1ccc(Cl)cc1)C3
398	2020	142	1420	–	–	–	–	–	–	–	O=c1c2c3n(c(=O)cc2[nH]n1-c1ccccc1Cl)CCN(Cc1ccccc1)C3
208	1370	94	1150	21	31.1	1	18.7	0.92	0.029	–	Cl.O=c1c2c3n(c(=O)cc2[nH]n1-c1ccccc1Cl)CCCN(Cc1cccnc1)C3
133	1760	111	740	–	–	–	–	–	–	–	COc1ccccc1CN1CCCn2c(c3c(=O)n(-c4ccccc4Cl)[nH]c3cc2=O)C1
184	780	116	690	–	–	–	–	–	–	–	COc1ccc(CN2CCCn3c(c4c(=O)n(-c5ccccc5Cl)[nH]c4cc3=O)C2)cc1
173	433	156	490	–	–	–	–	–	–	–	O=c1c2c3n(c(=O)cc2[nH]n1-c1ccccc1Cl)CCOC3
104	1150	101	475	81.4	153	–	–	2.76	–	–	O=c1c2c3n(c(=O)cc2[nH]n1-c1ccccc1Cl)CCCN(Cc1cccc(Cl)c1)C3
